Experimental data from ChEMBL document CHEMBL1142148, “Antibiotic susceptibility profile of bifidobacteria as affected by oxgall, acid, and hydrogen peroxide stress” (2007).

Legend:
[1] = test system: Bifidobacterium bifidum; test: Antimicrobial activity against Bifidobacterium bifidum ATCC 15696; type: functional
How it was run: (§1)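 Broth microdilution in MRS plus 0.05% L-cysteine-HCl. Mid-log culture adjusted to OD650 0.1, giving about 2.5 × 10^4 to 5.0 × 10^4 CFU/well, then added to twofold serial dilutions of agent. Plates incubated anaerobically at 37°C for 18 h and read at OD650. MIC is the lowest concentration matching the uninoculated blank OD, taken as the median of four repeats.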

[2] = test system: Bifidobacterium pseudolongum; test: Antimicrobial activity against 90 mins oxgall-stressed Bifidobacterium pseudolongum ATCC 25562 after 18 hrs; type: functional
How it was run: (§2)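 Cells pelleted from mid-log MRS culture and resuspended in MRS (initial pH 6.5) with 0.3% (wt/vol) oxgall for 90 min anaerobically at 37°C. They were then regrown in MRS pH 6.5 for 24 h (footnote: 18 h) anaerobically and tested for MIC by the same broth microdilution assay. Median of four repetitions.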

[3] = test system: Bifidobacterium animalis; test: Antimicrobial activity against Bifidobacterium animalis ATCC 27536; type: functional; how it was run: as §1
[4] = test system: Bifidobacterium bifidum; test: Antimicrobial activity against 90 mins hydrogen peroxide-stressed Bifidobacterium bifidum R0071 after 18 hrs; type: functional
How it was run: (§3)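 Stress applied for 90 min at 37°C under anaerobic conditions, using MRS (initial pH 6.5) containing H2O2 at each strain's own inhibitory concentration. The H2O2 level was set beforehand by microplate tolerance testing. Challenged cells were regrown in MRS for 24 h (footnote: 18 h) before MIC testing by broth microdilution. Median of four repetitions.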

[5] = test system: Bifidobacterium longum; test: Antimicrobial activity against 60 min 1 M HCl-stressed Bifidobacterium longum P/N 601377 after 18 hrs; type: functional
How it was run: (§4)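 Mid-log MRS culture pelleted and resuspended in MRS broth brought to pH 2.0 with 1 M HCl, held anaerobically at 37°C for 60 min, then subcultured in MRS (pH 6.5) for 24 h anaerobically before MIC testing by broth microdilution (as for unstressed cells). Table footnote gives 18 h anaerobic regrowth after the stress. MIC is the median of four repetitions.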

[6] = test system: Bifidobacterium longum; test: Antimicrobial activity against 90 mins oxgall-stressed Bifidobacterium longum ATCC 15708 after 18 hrs; type: functional; how it was run: as §2
[7] = test system: Bifidobacterium animalis; test: Antimicrobial activity against 60 min 1 M HCl-stressed Bifidobacterium animalis ATCC 27536 after 18 hrs; type: functional; how it was run: as §4
[8] = test system: Bifidobacterium thermophilum; test: Antimicrobial activity against 90 mins hydrogen peroxide-stressed Bifidobacterium thermophilum ATCC 25866 after 18 hrs; type: functional; how it was run: as §3
[9] = test system: Bifidobacterium thermophilum; test: Antimicrobial activity against Bifidobacterium thermophilum ATCC 25866; type: functional; how it was run: as §1
[10] = test system: Bifidobacterium animalis; test: Antimicrobial activity against 90 mins hydrogen peroxide-stressed Bifidobacterium animalis ATCC 27536 after 18 hrs; type: functional; how it was run: as §3
[11] = test system: Bifidobacterium animalis; test: Antimicrobial activity against 90 mins oxgall-stressed Bifidobacterium animalis ATCC 27536 after 18 hrs; type: functional; how it was run: as §2
[12] = test system: Bifidobacterium longum; test: Antimicrobial activity against 90 mins hydrogen peroxide-stressed Bifidobacterium longum ATCC 15707 after 18 hrs; type: functional; how it was run: as §3
[13] = test system: Bifidobacterium bifidum; test: Antimicrobial activity against Bifidobacterium bifidum R0071; type: functional; how it was run: as §1
[14] = test system: Bifidobacterium longum; test: Antimicrobial activity against Bifidobacterium longum ATCC 15707; type: functional; how it was run: as §1
[15] = test system: Bifidobacterium longum; test: Antimicrobial activity against 90 mins oxgall-stressed Bifidobacterium longum ATCC 15707 after 18 hrs; type: functional; how it was run: as §2
[16] = test system: Bifidobacterium thermophilum; test: Antimicrobial activity against 90 mins oxgall-stressed Bifidobacterium thermophilum ATCC 25866 after 18 hrs; type: functional; how it was run: as §2
[17] = Antimicrobial activity against 60 min 1 M HCl-stressed Bifidobacterium infantis ATCC 15697 after 18 hrs; type: functional, Bifidobacterium longum subsp. infantis; conditions: Bifidobacterium longum; how it was run: as §4
[18] = test system: Bifidobacterium breve; test: Antimicrobial activity against Bifidobacterium breve ATCC 15700; type: functional; how it was run: as §1
[19] = test system: Bifidobacterium bifidum; test: Antimicrobial activity against 90 mins oxgall-stressed Bifidobacterium bifidum BB12 after 18 hrs; type: functional; how it was run: as §2
[20] = Antimicrobial activity against Bifidobacterium infantis ATCC 15697; type: functional, Bifidobacterium longum subsp. infantis; conditions: Bifidobacterium longum; how it was run: as §1
[21] = test system: Bifidobacterium bifidum; test: Antimicrobial activity against 60 min 1 M HCl-stressed Bifidobacterium bifidum R0071 after 18 hrs; type: functional; how it was run: as §4
[22] = test system: Bifidobacterium pseudolongum; test: Antimicrobial activity against 60 min 1 M HCl-stressed Bifidobacterium pseudolongum ATCC 25562 after 18 hrs; type: functional; how it was run: as §4
[23] = test system: Bifidobacterium breve; test: Antimicrobial activity against Bifidobacterium breve R0070; type: functional; how it was run: as §1
[24] = test system: Bifidobacterium bifidum; test: Antimicrobial activity against 90 mins oxgall-stressed Bifidobacterium bifidum R0071 after 18 hrs; type: functional; how it was run: as §2
[25] = test system: Bifidobacterium longum; test: Antimicrobial activity against 60 min 1 M HCl-stressed Bifidobacterium longum ATCC 15707 after 18 hrs; type: functional; how it was run: as §4
[26] = test system: Bifidobacterium breve; test: Antimicrobial activity against 90 mins oxgall-stressed Bifidobacterium breve R0070 after 18 hrs; type: functional; how it was run: as §2
[27] = test system: Bifidobacterium longum; test: Antimicrobial activity against 90 mins hydrogen peroxide-stressed Bifidobacterium longum R0175 after 18 hrs; type: functional; how it was run: as §3
[28] = test system: Bifidobacterium longum; test: Antimicrobial activity against Bifidobacterium longum R0175; type: functional; how it was run: as §1
[29] = test system: Bifidobacterium longum; test: Antimicrobial activity against 90 mins hydrogen peroxide-stressed Bifidobacterium longum ATCC 15708 after 18 hrs; type: functional; how it was run: as §3
[30] = test system: Bifidobacterium longum; test: Antimicrobial activity against 90 mins oxgall-stressed Bifidobacterium longum R0175 after 18 hrs; type: functional; how it was run: as §2
[31] = test system: Bifidobacterium breve; test: Antimicrobial activity against 60 min 1 M HCl-stressed Bifidobacterium breve R0070 after 18 hrs; type: functional; how it was run: as §4
[32] = test system: Bifidobacterium thermophilum; test: Antimicrobial activity against 60 min 1 M HCl-stressed Bifidobacterium thermophilum ATCC 25866 after 18 hrs; type: functional; how it was run: as §4
[33] = test system: Bifidobacterium bifidum; test: Antimicrobial activity against 90 mins oxgall-stressed Bifidobacterium bifidum ATCC 15696 after 18 hrs; type: functional; how it was run: as §2
[34] = test system: Bifidobacterium longum; test: Antimicrobial activity against 60 min 1 M HCl-stressed Bifidobacterium longum R0175 after 18 hrs; type: functional; how it was run: as §4
[35] = test system: Bifidobacterium bifidum; test: Antimicrobial activity against 60 min 1 M HCl-stressed Bifidobacterium bifidum BB12 after 18 hrs; type: functional; how it was run: as §4
[36] = test system: Bifidobacterium breve; test: Antimicrobial activity against 90 mins hydrogen peroxide-stressed Bifidobacterium breve ATCC 15700 after 18 hrs; type: functional; how it was run: as §3
[37] = test system: Bifidobacterium bifidum; test: Antimicrobial activity against 90 mins hydrogen peroxide-stressed Bifidobacterium bifidum BB12 after 18 hrs; type: functional; how it was run: as §3
[38] = test system: Bifidobacterium breve; test: Antimicrobial activity against 90 mins hydrogen peroxide-stressed Bifidobacterium breve R0070 after 18 hrs; type: functional; how it was run: as §3
[39] = test system: Bifidobacterium breve; test: Antimicrobial activity against 90 mins oxgall-stressed Bifidobacterium breve ATCC 15700 after 18 hrs; type: functional; how it was run: as §2
[40] = test system: Bifidobacterium longum; test: Antimicrobial activity against Bifidobacterium longum ATCC 15708; type: functional; how it was run: as §1
[41] = test system: Bifidobacterium longum; test: Antimicrobial activity against 90 mins oxgall-stressed Bifidobacterium longum P/N 601377 after 18 hrs; type: functional; how it was run: as §2
[42] = test system: Bifidobacterium breve; test: Antimicrobial activity against 60 min 1 M HCl-stressed Bifidobacterium breve ATCC 15700 after 18 hrs; type: functional; how it was run: as §4
[43] = test system: Bifidobacterium longum; test: Antimicrobial activity against 90 mins hydrogen peroxide-stressed Bifidobacterium longum P/N 601377 after 18 hrs; type: functional; how it was run: as §3
[44] = test system: Bifidobacterium bifidum; test: Antimicrobial activity against Bifidobacterium bifidum BB12; type: functional; how it was run: as §1
[45] = test system: Bifidobacterium longum; test: Antimicrobial activity against Bifidobacterium longum P/N 601377; type: functional; how it was run: as §1
[46] = Antimicrobial activity against 90 mins oxgall-stressed Bifidobacterium infantis ATCC 15697 after 18 hrs; type: functional, Bifidobacterium longum subsp. infantis; conditions: Bifidobacterium longum; how it was run: as §2
[47] = test system: Bifidobacterium pseudolongum; test: Antimicrobial activity against Bifidobacterium pseudolongum ATCC 25562; type: functional; how it was run: as §1

Measured: MIC

CC1(C)S[C@@H]2[C@H](NC(=O)[C@H](N)c3ccccc3)C(=O)N2[C@H]1C(=O)O [AMPICILLIN]
31.2 µg/mL: [44]
1.9 µg/mL: [13] | [16] | [27]
7.8 µg/mL: [20] | [28] | [40]
3.9 µg/mL: [8] | [10] | [18] | [25] | [29] | [31] | [32] | [36] | [39] | [47]
15.6 µg/mL: [3] | [14] | [23]
0.98 µg/mL: all other assays above

O=C(N[C@H](CO)[C@H](O)c1ccc([N+](=O)[O-])cc1)C(Cl)Cl [CHLORAMPHENICOL]
62.5 µg/mL: [20] | [42]
31.2 µg/mL: [40]
3.9 µg/mL: [10] | [16] | [22] | [24] | [26] | [29] | [31] | [32] | [33] | [34] | [39] | [45]
7.8 µg/mL: [3] | [9] | [18] | [21] | [23] | [25] | [28] | [47]
0.98 µg/mL: [2] | [6] | [17] | [46]
15.6 µg/mL: [14]
1.9 µg/mL: all other assays above
